The text below walks through data of ChEMBL document CHEMBL2203205 (Eur J Med Chem, 2012).

SMILES strings stand for the structures.

Data set [1] in a line: Half life in Sprague-Dawley rat at 10 mg/kg, po. On the set-up: dose 10 mg/kg, route oral. Particulars: in vivo; call rule not given here. It is filed as ADME, organism-based. The essentials: (§1)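 Male Sprague-Dawley rats dosed intravenously (3 mg/kg) and orally (10 mg/kg). PK parameters came from non-compartmental analysis of plasma concentration vs time curves.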
The target of data set [2] is T1, Alpha-1A adrenergic receptor (Homo sapiens, UniProt P35348).
T1 sequence (P35348 whole entry): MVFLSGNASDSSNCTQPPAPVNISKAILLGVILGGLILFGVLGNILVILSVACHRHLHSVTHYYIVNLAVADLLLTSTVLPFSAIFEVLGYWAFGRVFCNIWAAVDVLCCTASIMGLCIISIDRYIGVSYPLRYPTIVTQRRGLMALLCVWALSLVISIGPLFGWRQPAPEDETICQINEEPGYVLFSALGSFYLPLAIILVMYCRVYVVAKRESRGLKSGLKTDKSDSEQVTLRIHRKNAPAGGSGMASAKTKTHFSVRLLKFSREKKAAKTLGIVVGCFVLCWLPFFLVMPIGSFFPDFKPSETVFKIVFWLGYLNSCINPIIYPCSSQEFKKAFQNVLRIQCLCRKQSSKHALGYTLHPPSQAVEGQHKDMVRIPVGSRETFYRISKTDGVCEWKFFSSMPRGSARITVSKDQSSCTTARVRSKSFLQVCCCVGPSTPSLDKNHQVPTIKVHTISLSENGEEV
The experiment in a line: Inhibition of alpha1A adrenergic receptor. Summed up:
(§2)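 Radioligand competition binding, run first as a single-concentration broad screen at […], then as concentration-response for follow-up targets, with the reference compound tested in parallel. Specific binding is total minus binding in excess unlabelled ligand, expressed as % of control specific binding. IC50 and Hill coefficient come from non-linear Hill-equation regression of competition curves built from mean replicate values.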

In data set [3] the target is T2, Alpha-2B adrenergic receptor (Homo sapiens, UniProt P18089).
T2 sequence (P18089 whole entry): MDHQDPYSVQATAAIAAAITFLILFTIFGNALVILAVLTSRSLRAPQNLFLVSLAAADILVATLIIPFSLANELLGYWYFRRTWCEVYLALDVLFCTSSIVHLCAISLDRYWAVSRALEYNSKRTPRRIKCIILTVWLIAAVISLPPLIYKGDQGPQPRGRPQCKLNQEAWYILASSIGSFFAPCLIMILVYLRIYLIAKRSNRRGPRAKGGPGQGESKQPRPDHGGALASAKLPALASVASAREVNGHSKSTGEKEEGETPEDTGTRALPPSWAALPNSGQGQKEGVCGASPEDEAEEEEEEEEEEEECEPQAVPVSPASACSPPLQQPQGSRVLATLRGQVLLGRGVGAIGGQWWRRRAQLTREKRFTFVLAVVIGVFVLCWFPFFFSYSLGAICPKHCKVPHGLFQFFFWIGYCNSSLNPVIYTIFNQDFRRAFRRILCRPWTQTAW
Description: Inhibition of alpha2B adrenergic receptor. Summed up:
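Binding assay from a broad screen, with a reference compound tested concurrently. Specific binding was total minus nonspecific binding (excess unlabelled ligand). IC50 and Hill coefficient came from non-linear regression of competition curves using mean replicate values.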

The target of data set [4] is T3, Muscarinic acetylcholine receptor M2 (Homo sapiens, UniProt P08172).
T3 sequence (P08172 whole entry): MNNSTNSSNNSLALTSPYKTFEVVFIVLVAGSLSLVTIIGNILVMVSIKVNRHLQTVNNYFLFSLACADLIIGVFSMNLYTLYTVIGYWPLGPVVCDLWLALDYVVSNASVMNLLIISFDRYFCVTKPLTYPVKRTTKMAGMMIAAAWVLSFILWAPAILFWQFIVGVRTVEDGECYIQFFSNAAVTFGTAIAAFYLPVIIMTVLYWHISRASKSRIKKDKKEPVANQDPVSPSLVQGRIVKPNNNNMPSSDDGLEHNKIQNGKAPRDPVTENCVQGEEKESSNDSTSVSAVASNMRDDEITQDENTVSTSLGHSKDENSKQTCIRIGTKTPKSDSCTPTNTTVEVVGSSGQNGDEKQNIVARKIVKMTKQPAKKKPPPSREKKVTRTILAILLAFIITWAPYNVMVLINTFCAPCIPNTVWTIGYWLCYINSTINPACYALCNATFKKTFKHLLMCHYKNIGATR
Description: Inhibition of muscarinic M2 receptor. The essentials: as §2

Data set [5] concerns the target 5-hydroxytryptamine receptor 1B (Homo sapiens, UniProt P28222). Description: Inhibition of 5HT1B receptor. Summed up:
as §2

A short description of data set [6]: Cmax in Sprague-Dawley rat at 10 mg/kg, po. It is filed as ADME, organism-based. On the set-up: dose 10 mg/kg, route oral. As to conditions: in vivo. The essentials: as §1
The nature of data set [7]: Tmax in Sprague-Dawley rat at 10 mg/kg, po. The class given is ADME, organism-based. On the set-up: dose 10 mg/kg, route oral. As to conditions: in vivo. The essentials: as §1
Data set [8] is described as follows: AUC in Sprague-Dawley rat at 3 mg/kg, iv. It is filed as ADME, organism-based. On the set-up: dose 3 mg/kg, route intravenous. Particulars: plasma. Summed up:
as §1

The nature of data set [9]: Volume of distribution at steady state in Sprague-Dawley rat at 3 mg/kg, iv. On the set-up: dose 3 mg/kg, route intravenous. It is filed as ADME, organism-based. As to conditions: in vivo, read-out: Vdss. The essentials: as §1
Data set [10] in a line: Clearance in Sprague-Dawley rat at 3 mg/kg, iv. On the set-up: dose 3 mg/kg, route intravenous. As to conditions: in vivo. The class given is ADME, organism-based. Summed up: as §1
Data set [11] can be described thus: Oral bioavailability in Sprague-Dawley rat at 10 mg/kg. The class given is ADME, organism-based. Particulars: in vivo. Summed up: as §1
The target of data set [12] is T4, Voltage-gated inwardly rectifying potassium channel KCNH2 (Homo sapiens, UniProt Q12809). Description: Displacement of [3H]astemizole from human recombinant ERG expressed in HEK293 cells. It is filed as cell-based. The essentials: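 Binding was run in human recombinant HEK-293 cells with [3H]astemizole at 2 nM, incubated 75 min at 22 °C, with astemizole as reference. Nonspecific binding was taken with excess unlabelled ligand. Results were given as percent inhibition of control specific binding.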
T4 sequence (Q12809 whole entry): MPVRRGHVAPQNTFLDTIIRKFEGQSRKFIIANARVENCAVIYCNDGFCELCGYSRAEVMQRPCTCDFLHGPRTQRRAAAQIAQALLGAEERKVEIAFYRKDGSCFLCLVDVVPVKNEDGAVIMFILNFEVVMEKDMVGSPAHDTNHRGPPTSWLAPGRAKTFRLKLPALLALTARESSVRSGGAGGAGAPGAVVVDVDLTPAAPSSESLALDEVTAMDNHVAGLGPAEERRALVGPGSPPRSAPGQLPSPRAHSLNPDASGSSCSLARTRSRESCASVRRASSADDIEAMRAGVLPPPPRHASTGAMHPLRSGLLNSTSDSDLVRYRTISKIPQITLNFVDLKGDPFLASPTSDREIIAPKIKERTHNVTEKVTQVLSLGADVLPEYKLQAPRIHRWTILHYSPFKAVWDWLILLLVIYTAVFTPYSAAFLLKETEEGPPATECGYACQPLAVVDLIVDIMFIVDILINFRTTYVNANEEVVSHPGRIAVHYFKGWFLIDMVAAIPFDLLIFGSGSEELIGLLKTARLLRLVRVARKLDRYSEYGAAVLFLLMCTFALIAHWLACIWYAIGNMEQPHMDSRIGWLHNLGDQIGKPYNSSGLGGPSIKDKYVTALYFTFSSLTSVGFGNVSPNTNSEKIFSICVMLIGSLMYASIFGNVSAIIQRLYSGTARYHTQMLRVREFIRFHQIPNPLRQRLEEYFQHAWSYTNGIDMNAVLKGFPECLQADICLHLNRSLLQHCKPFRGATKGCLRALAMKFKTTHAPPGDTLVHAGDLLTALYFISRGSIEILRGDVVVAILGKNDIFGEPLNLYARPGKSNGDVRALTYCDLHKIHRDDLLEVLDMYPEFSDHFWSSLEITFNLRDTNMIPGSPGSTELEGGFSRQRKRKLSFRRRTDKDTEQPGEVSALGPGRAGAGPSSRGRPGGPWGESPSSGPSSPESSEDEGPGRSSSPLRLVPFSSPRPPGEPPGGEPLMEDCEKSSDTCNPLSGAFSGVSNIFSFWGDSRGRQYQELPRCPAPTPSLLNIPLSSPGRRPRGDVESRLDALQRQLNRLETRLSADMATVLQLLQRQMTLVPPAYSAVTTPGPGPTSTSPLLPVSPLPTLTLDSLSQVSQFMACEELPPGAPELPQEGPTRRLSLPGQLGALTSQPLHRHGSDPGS

Data set [13] deals with T4, Voltage-gated inwardly rectifying potassium channel KCNH2. Description: Inhibition of human recombinant ERG expressed in HEK293 cells up to 100 uM after 5 to 10 mins by conventional whole-cell patch clamp assay. The class given is cell-based. The essentials:
(§3)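 Conventional whole-cell patch clamp on HEK-293 cells stably expressing hERG, cultured 1–7 days in DMEM/GlutaMax-1 + 10% FBS on collagen-coated dishes. Holding potential was −80 mV. Compound was superfused 5–10 min per concentration at rt (22–24 °C). Tail current amplitude was measured before and after superfusion. IC50 came from a logistic fit of the concentration-response.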

Data set [14] has the same target. Description: Inhibition of human recombinant ERG expressed in HEK293 cells after 5 to 10 mins by conventional whole-cell patch clamp assay. The class given is cell-based. Summed up: as §3
Another data set deals with Cytochrome P450 2D6 (Homo sapiens, UniProt P10635). The experiment in a line: Inhibition of human CYP2D6. It is filed as ADME.
Sequence of Cytochrome P450 2D6 (P10635 whole entry): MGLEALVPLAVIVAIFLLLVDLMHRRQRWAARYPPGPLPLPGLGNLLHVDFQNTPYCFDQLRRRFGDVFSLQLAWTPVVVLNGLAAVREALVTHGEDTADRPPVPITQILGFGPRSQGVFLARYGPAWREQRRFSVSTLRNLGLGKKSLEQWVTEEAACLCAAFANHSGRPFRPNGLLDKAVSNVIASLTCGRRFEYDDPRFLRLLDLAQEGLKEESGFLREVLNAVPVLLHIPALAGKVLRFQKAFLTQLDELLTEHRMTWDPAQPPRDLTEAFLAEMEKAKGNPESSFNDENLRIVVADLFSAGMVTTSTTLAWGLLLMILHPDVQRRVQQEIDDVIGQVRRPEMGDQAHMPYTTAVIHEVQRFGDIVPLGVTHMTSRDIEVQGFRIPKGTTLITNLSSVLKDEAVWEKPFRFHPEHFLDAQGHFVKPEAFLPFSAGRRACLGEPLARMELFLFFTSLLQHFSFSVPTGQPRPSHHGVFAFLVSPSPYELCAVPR
In the next data set the test system is Rattus norvegicus. The experiment in a line: Analgesic activity in rat L5 and L6 spinal nerve ligation model assessed as reversal of thermal hyperalgesia at 30 mg/kg, ip after 60 mins. The class given is functional. Particulars: route intraperitoneal.

Sequence of 5-hydroxytryptamine receptor 1B (P28222 whole entry): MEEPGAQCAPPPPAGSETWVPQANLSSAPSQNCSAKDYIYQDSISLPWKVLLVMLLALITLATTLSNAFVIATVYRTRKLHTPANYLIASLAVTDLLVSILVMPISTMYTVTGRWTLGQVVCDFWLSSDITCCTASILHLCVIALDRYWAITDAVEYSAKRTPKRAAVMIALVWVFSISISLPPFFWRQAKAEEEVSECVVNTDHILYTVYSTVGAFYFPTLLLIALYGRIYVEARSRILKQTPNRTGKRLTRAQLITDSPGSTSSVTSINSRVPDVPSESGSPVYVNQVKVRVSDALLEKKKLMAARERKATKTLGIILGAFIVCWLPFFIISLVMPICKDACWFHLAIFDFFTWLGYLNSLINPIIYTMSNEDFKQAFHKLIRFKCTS

In turn, `N=C(Nc1ccc2c(c1)CCN2C1CCNCC1)c1cccs1` showed a half-life in data set [1] of 12 h. In addition, the IC50 in data set [2] was 1.9 µM; in [3], 32 µM; in data set [4], 3.6 µM; in [5], 2.2 µM; in [12] it was 160 µM; in [14] it was more than 100 µM. On Cytochrome P450 2D6, this compound returned an IC50 of 0.75 µM. The Cmax in data set [6] was 101 ng/mL. Moreover, in data set [7], the time to peak (Tmax) amounted to 2 h. The compound also displayed an AUC in [8] of 95.2 ng·h/mL. In [9], the Vd was found to be 330 L/kg. The compound also returned a clearance in [10] of 420 mL/min/kg. This compound also registered a bioavailability in data set [11] of 91%. Also, the “inhibition (INH)” value in data set [13] was “Not Active”. Further, the Activity with Rattus norvegicus was 71%.
